Legend:
Cytochrome P450 26A1 = biological target: T1, Cytochrome P450 26A1 (Homo sapiens, UniProt O43174); assay: Inhibition of CYP26 expressed in human T47D cell line
T1 sequence (O43174 whole entry): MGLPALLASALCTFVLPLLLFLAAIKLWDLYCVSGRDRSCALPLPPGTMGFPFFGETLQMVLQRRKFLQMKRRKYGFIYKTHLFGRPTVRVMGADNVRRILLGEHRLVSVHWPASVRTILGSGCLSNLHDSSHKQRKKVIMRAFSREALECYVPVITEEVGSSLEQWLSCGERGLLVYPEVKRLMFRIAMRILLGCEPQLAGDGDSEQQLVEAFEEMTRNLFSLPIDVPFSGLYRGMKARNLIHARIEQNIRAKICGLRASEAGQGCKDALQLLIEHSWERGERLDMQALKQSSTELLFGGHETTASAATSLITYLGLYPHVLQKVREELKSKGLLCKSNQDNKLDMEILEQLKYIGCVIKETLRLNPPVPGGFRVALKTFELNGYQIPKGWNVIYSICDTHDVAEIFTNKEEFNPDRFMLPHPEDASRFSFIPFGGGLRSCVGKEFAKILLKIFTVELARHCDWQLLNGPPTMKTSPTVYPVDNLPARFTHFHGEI

Cytochrome P450 3A4 = Cytochrome P450 3A4 (Homo sapiens, UniProt P08684)
Cytochrome P450 3A4, sequence (P08684 whole entry): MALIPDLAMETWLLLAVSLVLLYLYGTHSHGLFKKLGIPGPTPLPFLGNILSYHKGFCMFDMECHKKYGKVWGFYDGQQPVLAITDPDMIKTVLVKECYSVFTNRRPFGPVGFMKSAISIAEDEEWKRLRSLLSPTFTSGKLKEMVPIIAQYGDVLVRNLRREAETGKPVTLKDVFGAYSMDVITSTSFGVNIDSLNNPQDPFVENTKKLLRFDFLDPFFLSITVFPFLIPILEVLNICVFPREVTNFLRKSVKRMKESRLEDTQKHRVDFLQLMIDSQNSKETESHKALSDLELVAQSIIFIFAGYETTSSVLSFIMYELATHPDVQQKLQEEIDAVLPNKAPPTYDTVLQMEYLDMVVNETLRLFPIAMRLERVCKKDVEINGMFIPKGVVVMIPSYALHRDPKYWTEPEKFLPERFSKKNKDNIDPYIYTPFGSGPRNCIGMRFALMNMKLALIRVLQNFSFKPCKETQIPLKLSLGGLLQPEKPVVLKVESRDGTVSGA

T47D = assay: Activity against human T47D cell line; format: functional
in vivo [1] = details: CD1, mouse, po, 5 mg/kg
in vivo [2] = details: CD1, mouse, iv, 1 mg/kg
Mus musculus [3] = organism: Mus musculus; details: in vivo, po, 5 mg/kg
[4] = Bioavailability in CD1 mouse; details: in vivo
Cytochrome P450 2D6 = Cytochrome P450 2D6 (Homo sapiens, UniProt P10635)
Cytochrome P450 2D6, sequence (P10635 whole entry): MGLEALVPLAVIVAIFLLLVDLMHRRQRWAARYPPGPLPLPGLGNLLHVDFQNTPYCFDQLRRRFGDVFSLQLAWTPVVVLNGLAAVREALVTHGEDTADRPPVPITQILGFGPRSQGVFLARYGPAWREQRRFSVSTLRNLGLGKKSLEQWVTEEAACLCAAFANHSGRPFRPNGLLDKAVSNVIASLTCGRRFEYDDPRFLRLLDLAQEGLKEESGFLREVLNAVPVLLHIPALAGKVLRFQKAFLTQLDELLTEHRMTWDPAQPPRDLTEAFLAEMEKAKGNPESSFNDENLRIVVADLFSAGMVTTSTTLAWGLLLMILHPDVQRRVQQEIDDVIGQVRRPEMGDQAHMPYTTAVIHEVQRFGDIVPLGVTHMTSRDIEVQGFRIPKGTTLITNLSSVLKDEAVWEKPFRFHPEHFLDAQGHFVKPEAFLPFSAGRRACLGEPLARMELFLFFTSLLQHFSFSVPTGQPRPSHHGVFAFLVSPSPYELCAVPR

Cytochrome P450 1A2 = biological target: T2, Cytochrome P450 1A2 (Homo sapiens, UniProt P05177)
T2 sequence (P05177 whole entry): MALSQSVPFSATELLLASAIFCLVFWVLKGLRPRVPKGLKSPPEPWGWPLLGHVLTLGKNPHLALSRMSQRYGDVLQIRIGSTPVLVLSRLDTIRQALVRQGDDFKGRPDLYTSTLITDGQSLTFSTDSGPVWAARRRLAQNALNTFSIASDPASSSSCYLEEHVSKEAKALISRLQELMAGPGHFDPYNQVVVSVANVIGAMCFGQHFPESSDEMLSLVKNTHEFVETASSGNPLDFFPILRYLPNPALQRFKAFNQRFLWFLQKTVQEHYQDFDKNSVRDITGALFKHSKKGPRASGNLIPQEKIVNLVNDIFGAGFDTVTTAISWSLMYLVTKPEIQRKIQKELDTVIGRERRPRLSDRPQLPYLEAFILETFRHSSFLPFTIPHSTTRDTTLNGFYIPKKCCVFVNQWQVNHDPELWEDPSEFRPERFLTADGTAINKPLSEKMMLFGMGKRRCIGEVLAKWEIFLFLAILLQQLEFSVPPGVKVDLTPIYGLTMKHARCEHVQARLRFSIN

Cytochrome P450 2C9 = Cytochrome P450 2C9 (Homo sapiens, UniProt P11712)
Cytochrome P450 2C9, sequence (P11712 whole entry): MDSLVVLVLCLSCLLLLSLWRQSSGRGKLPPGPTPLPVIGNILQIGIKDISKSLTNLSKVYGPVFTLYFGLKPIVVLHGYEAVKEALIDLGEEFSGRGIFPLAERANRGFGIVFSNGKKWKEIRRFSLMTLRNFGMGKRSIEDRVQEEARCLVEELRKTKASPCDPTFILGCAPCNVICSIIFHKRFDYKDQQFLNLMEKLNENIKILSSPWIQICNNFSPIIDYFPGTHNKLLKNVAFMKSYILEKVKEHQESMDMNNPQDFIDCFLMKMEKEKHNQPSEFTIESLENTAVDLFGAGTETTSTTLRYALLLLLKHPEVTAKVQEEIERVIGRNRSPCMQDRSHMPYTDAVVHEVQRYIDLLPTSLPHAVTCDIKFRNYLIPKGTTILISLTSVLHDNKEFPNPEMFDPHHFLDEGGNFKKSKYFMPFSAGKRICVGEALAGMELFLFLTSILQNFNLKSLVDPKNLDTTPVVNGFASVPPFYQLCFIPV

Mus musculus [5] = assay: AUC(0-tz) in CD1 mouse at 5 mg/kg, po co-administered with 3-[6-(2-dimethylamino- 1-imidazol-1-yl-butyl)-naphthalen-2-yloxy]- 2,2-dimethyl-propionic acid at 10 mg/kg, po; format: ADME, organism-based, Plasma; details: in vivo
In short: (§1)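 Female CD-1 mice, about six weeks old, got atRA at 5 mg/kg by gavage (0.5 mg/mL in 1.5% v/v DMSO/safflower oil, 10 mL/kg). This was given immediately before the inhibitor at 10 mg/kg orally in water for injection. Three mice per timepoint gave cardiac EDTA blood. Plasma was acetonitrile-precipitated, and atRA was read by HPLC-UV against blank mouse plasma standards. AUC came from noncompartmental analysis of median values.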

[6] = Plasma concentration in CD1 mouse at 5 mg/kg, po after 2 hrs; format: ADME, organism-based; design: dose 5 mg/kg, route oral
In short: (§2)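 Female CD-1 mice, about six weeks old, got atRA by oral gavage at 10 mL/kg (5 mg/kg), from a 0.5 mg/mL solution in 1.5% v/v DMSO in safflower oil. Three mice per timepoint gave terminal cardiac blood in EDTA.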

[7] = Plasma concentration in CD1 mouse at 5 mg/kg, po after 8 hrs; format: ADME, organism-based; design: dose 5 mg/kg, route oral; in short: as §2
Mus musculus [8] = assay: AUC(0-tz) in CD1 mouse at 5 mg/kg, po; format: ADME, organism-based, Plasma; design: dose 5 mg/kg, route oral; details: in vivo; in short: as §2
[9] = Plasma concentration in CD1 mouse at 5 mg/kg, po after 2 hrs co-administered with 3-[6-(2-dimethylamino- 1-imidazol-1-yl-propyl)-naphthalen-2-yloxy]- 2,2-dimethyl-propionic acid at 10 mg/kg, po; format: ADME, organism-based; in short: as §1
[10] = Plasma concentration in CD1 mouse at 5 mg/kg, po after 8 hrs co-administered with 3-[6-(2-dimethylamino- 1-imidazol-1-yl-butyl)-naphthalen-2-yloxy]- 2,2-dimethyl-propionic acid at 10 mg/kg, po; format: ADME, organism-based; in short: as §1
[11] = Plasma concentration in CD1 mouse at 5 mg/kg, po after 2 hrs co-administered with 3-[6-(2-dimethylamino- 1-imidazol-1-yl-butyl)-naphthalen-2-yloxy]- 2,2-dimethyl-propionic acid at 10 mg/kg, po; format: ADME, organism-based; in short: as §1
[12] = Plasma concentration in CD1 mouse at 5 mg/kg, po after 8 hrs co-administered with 3-[6-(2-dimethylamino- 1-imidazol-1-yl-propyl)-naphthalen-2-yloxy]- 2,2-dimethyl-propionic acid at 10 mg/kg, po; format: ADME, organism-based; in short: as §1
Mus musculus [13] = assay: AUC(0-tz) in CD1 mouse at 5 mg/kg, po co-administered with 3-[6-(2-dimethylamino- 1-imidazol-1-yl-propyl)-naphthalen-2-yloxy]- 2,2-dimethyl-propionic acid at 10 mg/kg, po; format: ADME, organism-based, Plasma; details: in vivo; in short: as §1

Question: For CN(C)C[C@@H](c1ccc2cc(OCC(C)(C)C(=O)O)ccc2c1)n1ccnc1, which IC50 (Cytochrome P450 26A1) is on record?
Answer: 403 nM

Question: With CCCCN(C)[C@H](C)[C@@H](c1ccc2cc(OCC(C)(C)C(=O)O)ccc2c1)n1ccnc1 as the compound, how does the IC50 (Cytochrome P450 26A1) read?
Answer: 60 nM

Question: Which IC50 (Cytochrome P450 26A1) does the source give for CCN(CC)[C@H](C)[C@@H](c1ccc2cc(OCC3(C(=O)O)CCCC3)ccc2c1)n1ccnc1 here?
Answer: 1.4 nM

Question: What about the IC50 (Cytochrome P450 3A4) of the same compound?
Answer: 1.01 µM

Question: Which IC50 (Cytochrome P450 26A1) does the source give for C[C@H]([C@@H](c1ccc2cc(OCC3(C(=O)O)CC3)ccc2c1)n1ccnc1)N(C)C here?
Answer: 34.7 nM

Question: And the IC50 (Cytochrome P450 3A4)?
Answer: 7.5 µM

Question: With CC(C)N(C)[C@H](C)[C@@H](c1ccc2cc(OCC3(C(=O)O)CCCC3)ccc2c1)n1ccnc1 as the compound, how does the IC50 (Cytochrome P450 26A1) read?
Answer: 1.6 nM

Question: And the IC50 (Cytochrome P450 3A4)?
Answer: 0.8 µM

Question: What does the source list for C[C@H]([C@@H](c1ccc2cc(OCC3(C(=O)O)CCC3)ccc2c1)n1ccnc1)N(C)C?
Answer: IC50 (Cytochrome P450 26A1): 40 nM; IC50 (Cytochrome P450 3A4): 7 µM

Question: Which IC50 (Cytochrome P450 26A1) does the source give for C[C@H]([C@@H](c1ccc2cc(OCC(C)(C)C(=O)O)ccc2c1)n1ccnc1)N(C)C1CCCCC1 here?
Answer: 125 nM

Question: Which IC50 (Cytochrome P450 26A1) does the source give for CC(C)N(C)[C@H](C)[C@@H](c1ccc2cc(OCC(C)(C)C(=O)O)ccc2c1)n1ccnc1 here?
Answer: 3 nM

Question: What does the source list for C[C@H]([C@@H](c1ccc2cc(OCC3(C(=O)O)CCCCC3)ccc2c1)n1ccnc1)N(C)C?
Answer: Activity (T47D): <100 nM; Cmax (in vivo [1]): 23 µM; IC50 (Cytochrome P450 26A1): 11.2 nM; half-life (in vivo [2]): 148 min; AUC (Mus musculus [3]): 17500 ng·h/mL; bioavailability [4]: 99%; IC50 (Cytochrome P450 3A4): 8 µM; IC50 (Cytochrome P450 2D6): > 5 µM; IC50 (Cytochrome P450 1A2): > 5 µM; IC50 (Cytochrome P450 2C9): > 5 µM

Question: What does the source list for CCN(C)[C@H](C)[C@@H](c1ccc2cc(OCC3(C(=O)O)CCCC3)ccc2c1)n1ccnc1?
Answer: Activity (T47D): <100 nM; Cmax (in vivo [1]): 13 µM; IC50 (Cytochrome P450 26A1): 4.2 nM; half-life (in vivo [2]): 426 min; AUC (Mus musculus [3]): 18900 ng·h/mL; bioavailability [4]: 99%; IC50 (Cytochrome P450 3A4): 2.3 µM; IC50 (Cytochrome P450 2D6): > 5 µM; IC50 (Cytochrome P450 1A2): > 5 µM; IC50 (Cytochrome P450 2C9): > 5 µM

Question: For C[C@H]([C@@H](c1ccc2cc(OCC(C)(C)C(=O)O)ccc2c1)n1ccnc1)N(C)C, which Activity (T47D) is on record?
Answer: 125 nM

Question: With CCN(CC)[C@H](C)[C@@H](c1ccc2cc(OCC(C)(C)C(=O)O)ccc2c1)n1ccnc1 as the compound, how does the IC50 (Cytochrome P450 26A1) read?
Answer: 5 nM

Question: For C[C@H]([C@@H](c1ccc2cc(OCC(C)(C)C(=O)O)ccc2c1)n1ccnc1)N1CCOCC1, which IC50 (Cytochrome P450 26A1) is on record?
Answer: 34 nM

Question: And the IC50 (Cytochrome P450 3A4)?
Answer: 2.15 µM

Question: With CC[C@H]([C@@H](c1ccc2cc(OCC(C)(C)C(=O)O)ccc2c1)n1ccnc1)N(C)C as the compound, how does the Activity (T47D) read?
Answer: <5 nM

Question: What about the Cmax (in vivo [1]) of the same compound?
Answer: 6.7 µM

Question: What about the IC50 (Cytochrome P450 26A1) of the same compound?
Answer: 1.3 nM

Question: And the half-life (in vivo [2])?
Answer: 166 min

Question: What about the AUC (Mus musculus [3]) of the same compound?
Answer: 5430 ng·h/mL

Question: And the bioavailability [4]?
Answer: 73%

Question: What about the IC50 (Cytochrome P450 2D6) of the same compound?
Answer: > 5 µM

Question: And the IC50 (Cytochrome P450 1A2)?
Answer: > 5 µM

Question: What about the IC50 (Cytochrome P450 2C9) of the same compound?
Answer: > 5 µM

Question: With C[C@H]([C@@H](c1ccc2cc(OCC(C)(C)C(=O)O)ccc2c1)n1ccnc1)N1CCCC1 as the compound, how does the IC50 (Cytochrome P450 26A1) read?
Answer: 583 nM

Question: For CCN(C)[C@H](C)[C@@H](c1ccc2cc(OCC(C)(C)C(=O)O)ccc2c1)n1ccnc1, which IC50 (Cytochrome P450 26A1) is on record?
Answer: 9 nM

Question: Which results are given for C[C@H]([C@@H](c1ccc2cc(OCC3(C(=O)O)CCCC3)ccc2c1)n1ccnc1)N(C)C?
Answer: Activity (T47D): <100 nM; Cmax (in vivo [1]): 5.5 µM; IC50 (Cytochrome P450 26A1): 7.3 nM; half-life (in vivo [2]): 149 min; AUC (Mus musculus [3]): 5800 ng·h/mL; bioavailability [4]: 77%; IC50 (Cytochrome P450 3A4): 8.2 µM; IC50 (Cytochrome P450 2D6): > 5 µM; IC50 (Cytochrome P450 1A2): > 5 µM; IC50 (Cytochrome P450 2C9): > 5 µM

Question: For CCC(CC)(COc1ccc2cc([C@H]([C@@H](C)N(C)C)n3ccnc3)ccc2c1)C(=O)O, which IC50 (Cytochrome P450 26A1) is on record?
Answer: 37 nM

Question: Which IC50 (Cytochrome P450 26A1) does the source give for C[C@H]([C@@H](c1ccc2cc(OCC3(C(=O)O)CCOCC3)ccc2c1)n1ccnc1)N(C)C here?
Answer: 46.7 nM

Question: What about the IC50 (Cytochrome P450 3A4) of the same compound?
Answer: > 20 µM

Question: With CN(C)C(C)(C)[C@@H](c1ccc2cc(OCC(C)(C)C(=O)O)ccc2c1)n1ccnc1 as the compound, how does the IC50 (Cytochrome P450 26A1) read?
Answer: 26 nM

Question: What does the source list for CC1=C(/C=C/C(C)=C/C=C/C(C)=C/C(=O)O)C(C)(C)CCC1 [TRETINOIN]?
Answer: AUC (Mus musculus [5]): 9900 ng·h/mL; concentration at 2 h [6]: 5.24 µM; concentration at 8 h [7]: < 10 nM; AUC (Mus musculus [8]): 1690 ng·h/mL; concentration at 2 h [9]: 6.66 µM; concentration at 8 h [10]: 2730 nM; concentration at 2 h [11]: 7.72 µM; concentration at 8 h [12]: 40 nM; AUC (Mus musculus [13]): 6470 ng·h/mL
